The results in this text go back to ChEMBL document CHEMBL5257137, “Inhibition of Thiamine Diphosphate-Dependent Enzymes by Triazole-Based Thiamine Analogues” (ACS Med Chem Lett, 2023).

Assay [1] has as its system Aerococcus viridans. In words: Inhibition of Aerococcus viridans pyruvate oxidase at 250 uM preincubated for 30 mins followed by pyruvate addition using 125 uM ThDP as substrate by microplate reader analysis.
Assay [2] deals with Aerococcus viridans. The assay is described as follows: Inhibition of Aerococcus viridans pyruvate oxidase at 250 uM preincubated for 30 mins followed by pyruvate addition using 50 uM ThDP as substrate by microplate reader analysis. In outline: (§1)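 Single-point preliminary screen with compound at 250 μM and ThDP at 50 μM. Values are means of three technical replicates.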
The subject of assay [3] is Escherichia coli. The assay is described as follows: Inhibition of Escherichia coli OGDHc E1 subunit assessed as DCPIP reduction at 250 uM preincubated for 60 mins followed by […] addition using 125 uM ThDP as substrate by microplate reader analysis.
Assay [4] has as its system Escherichia coli. In words: Inhibition of Escherichia coli OGDHc E1 subunit assessed as DCPIP reduction at 250 uM preincubated for 60 mins followed by […] addition using 50 uM ThDP as substrate by microplate reader analysis. The essentials: as §1
Assay [5] deals with Plasmodium falciparum. In words: Antiplasmodial activity against chloroquine-sensitive Plasmodium falciparum 3D7 infected in human erythrocyte assessed as inhibition of parasite proliferation in presence of 297uM thiamine by SYBR-Safe assay. It counts as functional, organism-based. Particulars: 3D7, Erythrocyte. The essentials: (§2)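 P. falciparum 3D7-infected erythrocytes were exposed to compound in culture medium with added thiamine, 2.97 μM or 297 μM. Proliferation was read as parasite DNA by SYBR-Safe assay.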

The test system of assay [6] is Plasmodium falciparum. In words: Antiplasmodial activity against Plasmodium falciparum 3D7 infected in human erythrocyte assessed as intraerythrocytic growth inhibition in thiamine-free medium by [3H]-hypoxanthine incorporation assay. In kind it is functional, organism-based. Conditions: 3D7, Erythrocyte.
The subject of assay [7] is Plasmodium falciparum. The assay is described as follows: Antiplasmodial activity against chloroquine-sensitive Plasmodium falciparum 3D7 infected in human erythrocyte assessed as inhibition of parasite proliferation in presence of 2.97uM thiamine by SYBR-Safe assay. Conditions: 3D7, Erythrocyte. It counts as functional, organism-based. In outline:
as §2

Assay [8] relates to Plasmodium falciparum. In words: Antiplasmodial activity against chloroquine-sensitive Plasmodium falciparum 3D7 infected in human erythrocyte assessed as inhibition of parasite proliferation in thiamine free medium by SYBR-Safe assay. In kind it is functional, organism-based. Particulars: 3D7, Erythrocyte. The essentials:
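3D7 parasites in human erythrocytes cultured in thiamine-free medium with a range of compound concentrations. […] Means come from three independent experiments, each run in three technical replicates.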

The test system of assay [9] is Plasmodium falciparum. The assay is described as follows: Antiplasmodial activity against Plasmodium falciparum 3D7 infected in human erythrocyte assessed as intraerythrocytic growth inhibition in presence thiamine-rich medium by [3H]-hypoxanthine incorporation assay. It counts as functional, organism-based. Conditions: 3D7, Erythrocyte.
Assay [10] addresses T1, Pyruvate dehydrogenase E1 component subunit alpha, somatic form, mitochondrial (Sus scrofa, UniProt P29804).
T1 sequence (P29804 whole entry): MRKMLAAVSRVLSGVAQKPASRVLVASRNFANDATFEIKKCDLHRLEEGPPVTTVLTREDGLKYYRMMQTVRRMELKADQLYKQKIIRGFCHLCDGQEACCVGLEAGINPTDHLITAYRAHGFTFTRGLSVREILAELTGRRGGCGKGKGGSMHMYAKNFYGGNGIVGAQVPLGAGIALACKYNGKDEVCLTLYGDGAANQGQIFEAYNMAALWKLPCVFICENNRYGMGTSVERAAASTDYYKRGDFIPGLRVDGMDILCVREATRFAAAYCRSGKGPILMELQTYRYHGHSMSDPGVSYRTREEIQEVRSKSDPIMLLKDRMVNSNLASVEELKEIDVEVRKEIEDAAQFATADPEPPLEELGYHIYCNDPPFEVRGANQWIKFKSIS
The assay is described as follows: Inhibition of porcine PDHc E1-subunit assessed as DCPIP reduction preincubated for 30 mins followed by pyruvate addition using 10 uM ThDP as substrate by microplate reader analysis.

The target of assay [11] is T1, Pyruvate dehydrogenase E1 component subunit alpha, somatic form, mitochondrial. The assay is described as follows: Inhibition of porcine PDHc E1-subunit assessed as inhibition constant preincubated for 30 mins followed by pyruvate addition using 10 uM ThDP as substrate by microplate reader analysis.

pIC50, pKi: −log10 of the molar value. A value given as a limit tells only on which side of the number the result lay.

For `COc1ccc(-c2cn(CCc3cn(Cc4cnc(C)nc4N)nn3)nn2)cc1`, the inhibition in assay [1], in [2] and in [3] was less than 20% throughout.

Take `Cc1ncc(Cn2cc(CCCCn3cc(-c4ccccc4)nn3)nn2)c(N)n1`: the inhibition in [4], in assay [1], in assay [2] and in assay [3] was less than 20% throughout.

As for `Cc1ncc(Cn2cc(CCCn3cc(-c4ccccc4)nn3)nn2)c(N)n1`, the inhibition in assay [4], in [1], in assay [2] and in [3] was less than 20% throughout.

With `COc1ccc(-c2cn(CCCc3cn(Cc4cnc(C)nc4N)nn3)nn2)cc1`, the inhibition in assay [4], in assay [1], in assay [2] and in [3] was less than 20% each time.

Consider `Cc1ncc(C[n+]2csc(CCO)c2C)c(O)n1`, for which the pIC50 (as a rule, the IC50 on a negative log10 scale, so that one unit is a factor of ten) in assay [5] is 2.26; in assay [6], 4.96; in assay [7], 2.28; in assay [8] it was 4.96; in assay [9] it was 5.28.

In the case of `Cc1ncc(Cn2cc(CCn3cc(-c4ccccc4)nn3)nn2)c(N)n1`, the inhibition in [1] and in [3] was less than 20% throughout.

Regarding `Cc1ncc(Cn2cc(CCCC(=O)NO)nn2)c(N)n1`, the pIC50 in [10] is 5.05. Moreover, the negative logarithm of the Ki (pKi) (usually −log10 of the Ki, conventionally taken in molar units) in assay [11] is 7.35.

`Cc1ncc(Cn2cc(CCCn3cc(-c4ccc(F)cc4)nn3)nn2)c(N)n1`: the inhibition in assay [4], in assay [1], in assay [2] and in assay [3] was less than 20% in each case.

For the compound `COc1ccc(-c2cn(CCCCc3cn(Cc4cnc(C)nc4N)nn3)nn2)cc1`, the pIC50 in assay [10] was 5.22. The inhibition in assay [4], in assay [1], in [2] and in [3] was less than 20% each time.

For `Cc1ncc(Cn2cc(CCCCn3cc(-c4ccc(F)cc4)nn3)nn2)c(N)n1`, the inhibition in assay [4], in assay [1], in assay [2] and in assay [3] was less than 20% throughout.

For `Cc1ncc(Cn2cc(CCCCC(=O)NO)nn2)c(N)n1`, the pIC50 in assay [10] is 5.10; in assay [8] it was 5.52. In assay [11], the pKi is 7.40.

For the compound `Cc1ncc(Cn2cc(CCn3cc(-c4ccc(F)cc4)nn3)nn2)c(N)n1`, the inhibition in [1], in assay [2] and in [3] was less than 20% throughout.
